# High-throughput results: PubChem BioAssay, several laboratories
# HNF4A DNA FP – change in binding of human HNF4 alpha to DNA; AID 1224865; HNF4a-FITC DNA binding, fluorescence polarization, 1 h; hit rate 0.3% among 360,000; P41235; activity change, % at 10 µM; in the data active = activity change above about 30%, passing the limit was not always enough
# Target sequence (P41235 whole entry, looked up): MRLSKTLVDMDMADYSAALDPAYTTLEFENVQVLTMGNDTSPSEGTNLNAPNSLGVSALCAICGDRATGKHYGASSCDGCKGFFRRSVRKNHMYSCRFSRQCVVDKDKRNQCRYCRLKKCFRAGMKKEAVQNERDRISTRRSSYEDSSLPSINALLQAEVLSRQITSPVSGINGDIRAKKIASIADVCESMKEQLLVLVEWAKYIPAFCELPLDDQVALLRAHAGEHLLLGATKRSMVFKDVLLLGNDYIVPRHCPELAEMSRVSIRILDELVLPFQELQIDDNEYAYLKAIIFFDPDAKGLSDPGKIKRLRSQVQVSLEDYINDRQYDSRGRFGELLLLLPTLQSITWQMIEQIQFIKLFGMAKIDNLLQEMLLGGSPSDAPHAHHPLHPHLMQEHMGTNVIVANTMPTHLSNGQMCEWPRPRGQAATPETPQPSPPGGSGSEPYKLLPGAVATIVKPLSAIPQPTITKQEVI
# Myeloid diff 2 – myeloid differentiation induction. ER-HoxA9 myeloid progenitors, lysozyme-GFP differentiation, flow cytometry. calls only at 10 µM. hit rate 1% among 360,000. AID 624256;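 active = normalized GFP-positive differentiation at or above the plate's own cutoff, the solvent-only control mean plus 3 SD; inconclusive = no clear call, values can overlap the other calls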;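 note: cells exposed to compound for four days before flow analysis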
# Rpn11 block – Rpn11 (human) deubiquitinase inhibition | O00487 | human 26S proteasome, Ub4-pepOG fluorescence polarization; 20S core pre-blocked with epoxomicin | inhibition, % at 20 µM | hit rate 0.59% among 360,000;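 active = inhibition at 20 µM, scaled to each plate's controls, above about 33%, limit read from the data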
# CSN inh – blocks human CSN-mediated cullin deneddylation. Purified CSN, SCF-Nedd8-OG deneddylation, fluorescence polarization. inhibition, % at 12.5 µM. hit rate 0.38% among 360,000. Q92905;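 active = pattern-corrected inhibition above about 35%, with an unprinted fluorescence ratio check between 0.5 and 1.5, limit read from the data, passing the limit was not always enough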
#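 Test system: purified human Csn5 enzyme expressed in HEK293T cells. Amount: 0.24 nM enzyme. Reagent: SCFSkp2-Nedd8OG substrate at 10 nM final. Schedule: 90 min incubation of compound, enzyme and substrate at room temperature. Detection: fluorescence polarization. Read-out: % inhibition of substrate cleavage by Csn5.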
# TPT1 inh – C. albicans TPT1 enzyme inhibition; inhibition, % at 5 µM; recombinant caTPT1, FP RNA substrate dephosphorylation; AID 1962; hit rate 0.81% among 300,000;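 active = inhibition above the mean of all tested compounds plus 3 SD, set per screening campaign, cut at about 24% in these data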
# Hits are given with their value; i = inactive; ? = inconclusive; nt = no result given; + = active, no number. Only some compounds are listed: those with a hit (about 2.3% of all), similar ones and a draw of the others.
SMILES,HNF4A DNA FP,Myeloid diff 2,Rpn11 block,CSN inh,TPT1 inh
Cc1cc(-c2ccccc2)nc2oc(C(=O)NN)c(N)c12,i,i,i,i,i
Cc1cc(NS(=O)(=O)c2ccc(NC(=O)c3cc4c(=O)n5ccccc5nc4s3)cc2)nc(C)n1,i,i,i,i,nt
CCN(CC)c1ccc(/C=C/c2nc3ccccc3s2)cc1,nt,nt,nt,nt,178
O=C(O)CCCN1C(=O)/C(=C\c2ccccc2OCc2ccccc2)SC1=S,51,i,i,i,i
O=C(NC(=S)Nc1ccccn1)c1cncc(Br)c1,66,i,i,i,i
CC1CC(C)CN(CC(=O)c2c[nH]c3ccccc23)C1 (stereo unspecified),i,+,nt,i,i
CCN(C(=O)COC(=O)c1c(C)nn(-c2ccccc2)c1C)C1CCS(=O)(=O)C1 (stereo unspecified),i,i,i,i,i
COc1ccc(-c2cc(-c3ccc(Cl)cc3)c(C#N)c(SCC(=O)O)n2)cc1,i,i,i,41.5,i
O=C(Cn1cncn1)NCc1cc(F)ccc1F,i,i,i,i,i
Cc1ccnc(NC(=O)Cn2c(=O)oc3ccccc32)c1,i,i,i,i,i
COc1ccc(C=O)c(OC)c1,i,i,i,i,i
O=C(NCc1ccco1)c1cccc2c1C(=O)c1ccc(N3CCC(N4CCCCC4)CC3)cc1S2(=O)=O,i,i,nt,38.7,nt
CC(C)NC(=O)c1ccc(COc2cccc3ccccc23)o1,i,i,i,i,nt
C#CCCC(=O)c1ccccc1/C=[N+](\[O-])c1ccccc1,i,i,64,i,nt
C[C@]12CCC(=O)CC1=CCC1C3CC=C(C#N)[C@@]3(C)CC[C@@]12O (stereo partly specified),i,+,i,i,i
Cc1ccc(C)c(OCc2ccc(C(=O)NN)o2)c1,i,+,i,i,i
Cc1sc2nc(SCC(=O)c3cccs3)n(Cc3ccco3)c(=O)c2c1C,i,+,i,i,i
C=CCn1c(=O)/c(=C2/SC(C)=C(C)N2CC)s/c1=C1/C(=O)N(CC)C(=S)N1c1ccccc1,i,+,i,i,i
OC(c1ccc(CN2CCCCC2)cc1)c1ncc(-c2ccccc2)[nH]1 (stereo unspecified),i,i,i,i,nt
Cc1sc2nc3ccc(NCc4ccco4)nn3c(=O)c2c1C,i,+,i,i,i
Oc1ccc(Cl)cc1-c1cc(-c2ccco2)[nH]n1,i,i,i,44.9,i
CCN(CC)c1ccc2cc(C(=O)c3cccs3)c(=O)oc2c1,84,+,nt,i,nt
O=C(NC1CCCCC1)c1nc(-c2c(F)cccc2F)oc1-c1ccccc1,i,i,nt,i,nt
O=C(Nc1ccc(-c2noc(COc3ccccc3Cl)n2)cc1)c1ccco1,i,+,i,i,i
NC(=O)C1(Nc2ccc(Cl)cc2)CCCC1,i,i,i,i,nt
SMILES,HNF4A DNA FP,Myeloid diff 2,Rpn11 block,CSN inh,TPT1 inh
Cc1cc(C(=O)N/N=C/c2ccc([N+](=O)[O-])s2)c2ccccc2n1,i,+,i,i,i
CCCCNC(=O)C1(C)CCN1C(=O)Cc1cccc2ccccc12 (stereo unspecified),i,i,i,i,nt
CCCCOc1ccc(S(=O)(=O)Nc2ccc(NC(C)=O)cc2)cc1,i,+,i,i,i
O=C1NC[C@H](CC2CCCCC2)N(CCc2cccc(F)c2)C1=O,i,i,i,38,i
CC(=O)Nc1sc(/C(C#N)=C/c2ccc(Cl)c(Cl)c2)nc1-c1ccc(C)cc1,i,+,nt,i,nt
CC(C)c1cccc(-c2ccc3c(c2)S(=O)(=O)c2cccc(C(=O)NCc4ccco4)c2C3=O)c1,i,i,i,49.0,nt
COc1ccc(S(=O)(=O)N2CC(C(=O)O)Oc3ccc(Cl)cc32)cc1 (stereo unspecified),i,+,i,i,i
O=C(c1c(F)cccc1F)N1CCCC(c2nc(-c3ccc(F)cc3)no2)C1 (stereo unspecified),i,i,i,i,i
Cc1cc(NC(=O)CSc2nnc(-c3ccncc3)n2C)n(-c2ccccc2)n1,i,+,i,i,i
CC(C)c1nc2cc(C(=O)N3CCN(c4cnccn4)CC3)ccc2o1,i,i,i,i,i
COCC(=O)NCCc1ccc(S(N)(=O)=O)cc1,i,+,i,i,i
CCCC(=O)NCC(c1cccs1)S(=O)(=O)c1ccc(Cl)cc1 (stereo unspecified),i,+,i,i,i
COc1ccc(-c2cc(-c3ccccc3)c(C#N)c(SCC(=O)O)n2)cc1,i,i,i,i,i
C=C1C2=C(C(=O)N1OC)[C@@H](O)[C@@](C)(O)[C@@H](CCCCC)O2,i,?,i,i,nt
Cc1ccc(N(C)S(=O)(=O)c2cccc(C(=O)OCC(=O)N(C)Cc3ccccc3)c2)cc1,i,i,i,i,nt
O=C(CCCCCn1c(=S)[nH]c2cc3c(cc2c1=O)OCO3)N1CCN(c2ccccc2)CC1,i,i,i,i,i
CCN=C1S/C(=C\c2cn(CC)c3ccccc23)C(=O)N1CC,i,i,i,i,i
COc1ccc(C(C)(O)c2nc(-c3cccc(C(F)(F)F)c3)cs2)cc1 (stereo unspecified),i,i,i,i,nt
CCCN1CCc2c(sc3nc(SCC)n(-c4ccccc4)c(=O)c23)C1,i,+,i,i,nt
Cc1ccc(-n2c(SCC(=O)O)nc3sc4c(c3c2=O)CCCC4)cc1,i,i,i,i,i
COc1ccc(OC)c(CN2C(=O)c3ccccc3C2c2nnnn2C2CCCC2)c1 (stereo unspecified),i,i,nt,i,nt
Cc1cc(C(C)C)n2c(nc3ccccc32)c1C#N,nt,nt,nt,nt,i
CCn1cc(C=C2C(=O)c3ccccc3C2=O)c2ccccc21,36,i,i,i,nt
N#Cc1c2c(c(=S)n(-c3ccccc3)c1N)CCCC2,i,+,i,i,i
S=c1[nH]nc(C2CCCCC2)n1/N=C/C(Cl)=C\c1ccccc1,i,+,i,i,i
SMILES,HNF4A DNA FP,Myeloid diff 2,Rpn11 block,CSN inh,TPT1 inh
Cc1cc(C(=O)N/N=C/c2ccc([N+](=O)[O-])cc2)c2ccccc2n1,i,+,i,i,i
O=C(COc1ccccc1Cl)Nc1nnc(S(=O)(=O)N2CCCCCC2)s1,i,i,i,i,i
COc1cccc(Nc2nc(C(N)c3ccccc3)cs2)n1 (stereo unspecified),i,+,i,i,nt
CC(C)(C)C1CCC2(CC1)C(C#N)=C(SCC(=O)Nc1ccccc1)NC(=O)C2C#N (stereo unspecified),i,i,i,i,i
CCc1nc(SCC(=O)c2ccccc2)c2c(=O)n(C)c(=O)n(C)c2n1,i,i,i,i,i
CC(=O)c1c(C)[nH]c(C(=O)/C(C#N)=C/c2cccc(C)c2)c1C,i,i,i,i,i
O=C(CSc1n[nH]c(-c2ccco2)n1)Nc1ccc(Br)cc1,i,i,i,i,i
CCCCSCc1ccc(C(=O)O)o1,i,+,i,i,i
CC(C)c1cc(C(=O)Nc2cc(Br)ccc2O)no1,i,i,i,i,i
